The values that follow come from ChEMBL document CHEMBL1125109, “High potency dipeptide sweeteners. 1. L-aspartyl-D-phenylglycine esters” (J Med Chem, 1990).

The experiment in a line: Sweetness potency relative to 5-10% of sucrose. Type of experiment: functional. In outline:
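Human taste panel: five to ten expert male panelists tasted and spat 10 mL of sweetener solution, rating sweetness potency and quality against five sucrose standards (0.04 M/1.4% to 0.35 M/12.0%). Test solution generally equivalent to 5–10% sucrose. Potency = equi-sweet sucrose concentration divided by actual sweetener concentration; mean ± 95% confidence limit. Acute oral rat toxicity tested first.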
`CC12CC(O)C(C1)C(C)(C)C2OC(=O)[C@H](NC(=O)[C@@H](N)CC(=O)O)c1ccccc1` (stereo partly specified) returned a Potency of 100.

`CC1CCC(C)C1OC(=O)[C@H](NC(=O)[C@@H](N)CC(=O)O)c1ccccc1` (stereo partly specified) displayed a Potency of 380.

The molecule `CC12CCC(C1)C(C)(C)C2OC(=O)[C@H](NC(=O)[C@@H](N)CC(=O)O)c1ccc(O)cc1` (stereo partly specified) had a Potency of 420.

The molecule `CC1CCCC(C)C1OC(=O)[C@H](NC(=O)[C@@H](N)CC(=O)O)c1ccccc1` (stereo partly specified) showed a Potency of 210.

Molecule `CC1(C)CCC(C)(C)C1OC(=O)[C@H](NC(=O)[C@@H](N)CC(=O)O)c1ccccc1` returned a Potency of 190.

Consider `CC1(C)C2CC[C@](C)(C2)[C@@H]1OC(=O)[C@H](NC(=O)[C@@H](N)CC(=O)O)c1ccccc1` (stereo in doubt; 29), for which the Potency was found to be 1200.

Consider `CC(OC(=O)[C@H](NC(=O)[C@@H](N)CC(=O)O)c1ccccc1)C(C)(C)C` (stereo partly specified), for which the Potency came out at 30.

Regarding `CC1(OC(=O)[C@H](NC(=O)[C@@H](N)CC(=O)O)c2ccccc2)CC2CCC1C2` (stereo partly specified), the Potency worked out at 40.

For `CC1(C)SC(C)(C)C1OC(=O)[C@H](NC(=O)[C@@H](N)CC(=O)O)c1ccccc1`, the Potency amounted to 300.

Molecule `CC12CCC(C1)C(C)(C)C2OC(=O)[C@H](NC(=O)[C@@H](N)CC(=O)O)c1ccccc1F` (stereo partly specified) came in with a Potency of 720.

Molecule `CC1(C)C2CCC1(C)C(OC(=O)[C@H](NC(=O)[C@@H](N)CC(=O)O)c1ccccc1)C2` (stereo partly specified) yielded a Potency of 0.

Turning to `N[C@@H](CC(=O)O)C(=O)N[C@@H](C(=O)OC1CC2CCC1C2)c1ccccc1` (stereo in doubt; 28), the Potency stood at 180.

As for `N[C@@H](CC(=O)O)C(=O)N[C@@H](C(=O)OC1CC2CCC1C2)c1ccccc1` (stereo in doubt; 26), the Potency came out at 20.

`CC12CCC(O1)C(C)(C)C2COC(=O)[C@H](NC(=O)[C@@H](N)CC(=O)O)c1ccccc1` (stereo partly specified) showed a Potency of 0.

Regarding `N[C@@H](CC(=O)O)C(=O)N[C@@H](C(=O)OC1C2CC3COC1C3C2)c1ccccc1` (stereo partly specified), the Potency worked out at 80.

Take `COC(=O)C(NC(=O)[C@@H](N)CC(=O)O)C(=O)O[C@@H]1C(C)(C)C2CC[C@]1(C)C2` (stereo partly specified): the Potency is 50000.
